These results are taken from ChEMBL document CHEMBL2176869, “Discovery of TAK-875: A Potent, Selective, and Orally Bioavailable GPR40 Agonist” (ACS Med Chem Lett, 2010).

A short description of data set [1]: Oral bioavailability in fasted Crl:CD(SD) rat at 3 mg/kg. It counts as ADME, organism-based. The following applies: in vivo. The gist of the method:
(§1)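 Rats dosed at 1 mg/kg iv or 3 mg/kg po, with plasma sampling for PK parameters. Cmax and AUC are expressed as anhydrous-compound equivalents. Values are means of n = 3 rats.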

Data set [2] is described as follows: Terminal half life in fasted Crl:CD(SD) rat at 3 mg/kg, po. It counts as ADME, organism-based. Further details: dose 3 mg/kg, route oral. The following applies: in vivo, read-out: t1/2lambda (converted). Summed up:
as §1

Data set [3] in a line: Terminal half life in fasted dog at 1 mg/kg, po. It counts as ADME, organism-based, Canis lupus familiaris. Also on record: dose 1 mg/kg, route oral. The settings on record: in vivo, read-out: t1/2lambda (converted). The gist of the method: (§2)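 Dogs given 0.5 mg/kg iv or 1 mg/kg po, with plasma PK parameters derived. Cmax and AUC are reported as anhydrous-compound equivalents. Means of n = 4 dogs.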

Data set [4] deals with Rattus norvegicus. Briefly: Antidiabetic activity in Wistar fatty rat assessed as augmentation of insulin secretion at 0.3 to 3 mg/kg, po administered 1 hr prior glucose challenge as single dose by OGTT.
Data set [5] can be described thus: Clearance in fasted Crl:CD(SD) rat at 1 mg/kg, iv. It counts as ADME, organism-based. Also on record: dose 1 mg/kg, route intravenous. The following applies: in vivo. The gist of the method:
as §1

Data set [6] deals with T1, Free fatty acid receptor 4 (Homo sapiens, UniProt Q5NUL3).
T1 sequence (Q5NUL3 whole entry): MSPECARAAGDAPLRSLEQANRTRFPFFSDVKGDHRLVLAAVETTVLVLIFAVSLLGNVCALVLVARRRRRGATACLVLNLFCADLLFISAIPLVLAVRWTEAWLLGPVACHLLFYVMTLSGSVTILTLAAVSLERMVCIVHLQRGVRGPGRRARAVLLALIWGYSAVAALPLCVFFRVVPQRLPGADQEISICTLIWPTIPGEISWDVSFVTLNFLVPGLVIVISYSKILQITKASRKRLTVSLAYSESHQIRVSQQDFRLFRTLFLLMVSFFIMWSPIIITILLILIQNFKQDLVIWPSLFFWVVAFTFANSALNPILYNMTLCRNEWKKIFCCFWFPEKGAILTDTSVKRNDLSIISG
Briefly: Agonist activity at human GPR120 expressed in CHO cells assessed as calcium influx after 30 mins by FLIPR assay. It counts as functional, cell-based.

Data set [7] can be described thus: Tmax in fasted Crl:CD(SD) rat at 3 mg/kg, po. The settings on record: in vivo. Further details: dose 3 mg/kg, route oral. The data set is classed as ADME, organism-based. Summed up:
as §1

Data set [8] has as its target Free fatty acid receptor 1 (Rattus norvegicus, UniProt Q8K3T4). Briefly: Displacement of 3-[4-({2',6'-dimethyl-6-[(4-[3H])phenylmethoxy]biphenyl-3-yl}methoxy)phenyl]propanoic acid from rat GPR40 expressed in CHO membranes after 90 mins by liquid scintillation counting in presence of 0.2 % BSA. The data set is classed as cell membranes, Membrane.
The test system of data set [9] is Rattus norvegicus. Briefly: Antidiabetic activity in Wistar fatty rat assessed as reduction in blood glucose excursion at 0.3 to 3 mg/kg, po administered 1 hr prior glucose challenge as single dose by OGTT. The data set is classed as functional, organism-based. Summed up: (§3)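 Female Wistar fatty rats got a single oral dose of 0.3–3 mg/kg 1 h before a 1 g/kg oral glucose challenge (OGTT). Plasma glucose and insulin were followed over time. Read-outs were incremental AUC0–120 min for glucose and AUCpre–30 min for insulin. Means ± SD, n = 6; compared with vehicle control by one-tailed Williams' test.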

Data set [10] deals with Rattus norvegicus. Briefly: Antidiabetic activity in po dosed Wistar fatty rat assessed as reduction in blood glucose excursion at administered 1 hr prior glucose challenge as single dose by OGTT. The data set is classed as functional. The settings on record: read-out: MED. Summed up: as §3
The target of data set [11] is T2, Free fatty acid receptor 2 (Homo sapiens, UniProt O15552).
T2 sequence (O15552 whole entry): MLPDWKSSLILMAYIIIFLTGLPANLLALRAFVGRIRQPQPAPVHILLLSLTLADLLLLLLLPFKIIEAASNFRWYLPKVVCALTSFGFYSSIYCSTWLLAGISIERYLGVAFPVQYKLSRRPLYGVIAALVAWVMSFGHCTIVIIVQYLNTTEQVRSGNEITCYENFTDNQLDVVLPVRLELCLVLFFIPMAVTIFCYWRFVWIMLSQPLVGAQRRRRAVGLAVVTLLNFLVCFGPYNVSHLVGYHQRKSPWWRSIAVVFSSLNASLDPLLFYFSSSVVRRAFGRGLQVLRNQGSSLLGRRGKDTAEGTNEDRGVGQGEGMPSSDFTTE
Briefly: Agonist activity at human GPR43 expressed in 293 cells assessed as cAMP accumulation after 30 mins by Alphascreen method. The data set is classed as functional, cell-based, HEK293. Background: Cyclic AMP is a second messenger, typically raised through Gs and lowered through Gi signalling.

Data set [12] in a line: Cmax in fasted Crl:CD(SD) rat at 3 mg/kg, po. Also on record: dose 3 mg/kg, route oral. The following applies: in vivo. The data set is classed as ADME, organism-based. The gist of the method: as §1
The target of data set [13] is T3, Free fatty acid receptor 3 (Homo sapiens, UniProt O14843).
T3 sequence (O14843 whole entry): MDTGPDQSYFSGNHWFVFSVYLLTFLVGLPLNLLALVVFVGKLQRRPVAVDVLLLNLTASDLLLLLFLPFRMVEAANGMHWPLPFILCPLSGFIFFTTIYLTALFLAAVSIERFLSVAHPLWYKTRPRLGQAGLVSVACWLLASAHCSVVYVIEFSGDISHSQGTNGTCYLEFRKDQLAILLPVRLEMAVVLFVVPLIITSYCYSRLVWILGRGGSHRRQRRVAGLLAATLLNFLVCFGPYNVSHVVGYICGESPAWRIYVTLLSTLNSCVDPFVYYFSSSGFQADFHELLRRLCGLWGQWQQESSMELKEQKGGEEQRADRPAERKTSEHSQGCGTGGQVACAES
Briefly: Agonist activity at human GPR41 expressed in 293 cells assessed as cAMP accumulation after 30 mins by Alphascreen method. The data set is classed as functional, cell-based, HEK293.

The nature of data set [14]: AUC (0 to 24 hrs) in fasted Crl:CD(SD) rat at 3 mg/kg, po. It counts as ADME, organism-based. Also on record: time < 24 hr, dose 3 mg/kg, route oral. The following applies: plasma. Summed up: as §1
Data set [15] in a line: Terminal half life in fasted dog at 0.5 mg/kg, iv. Further details: dose 0.5 mg/kg, route intravenous. The data set is classed as ADME, organism-based, Canis lupus familiaris. The settings on record: in vivo, read-out: t1/2lambda (converted). Summed up: as §2
Data set [16] is described as follows: Volume of distribution at steady state in fasted dog at 0.5 mg/kg, iv. It counts as ADME, organism-based, Canis lupus familiaris. Also on record: dose 0.5 mg/kg, route intravenous. The following applies: in vivo, read-out: Vdss. Summed up:
as §2

A short description of data set [17]: Clearance in fasted dog at 0.5 mg/kg, iv. The following applies: in vivo. Also on record: dose 0.5 mg/kg, route intravenous. It counts as ADME, organism-based, Canis lupus familiaris. Summed up:
as §2

The subject of data set [18] is Rattus norvegicus. Briefly: Antidiabetic activity in po dosed Wistar fatty rat assessed as augmentation of insulin secretion at administered 1 hr prior glucose challenge as single dose by OGTT. The data set is classed as functional. The settings on record: read-out: MED. Summed up: as §3
Data set [19] in a line: Cmax in fasted dog at 1 mg/kg, po. The data set is classed as ADME, organism-based, Canis lupus familiaris. Further details: dose 1 mg/kg, route oral. The following applies: in vivo. Summed up:
as §2

Data set [20] is described as follows: Oral bioavailability in fasted dog at 1 mg/kg. The data set is classed as ADME, organism-based, Canis lupus familiaris. The settings on record: in vivo. Summed up:
as §2

A short description of data set [21]: AUC (0 to 24 hrs) in fasted dog at 1 mg/kg, po. It counts as ADME, organism-based, Canis lupus familiaris. Also on record: time < 24 hr, dose 1 mg/kg, route oral. The settings on record: plasma. The gist of the method:
as §2

The nature of data set [22]: Volume of distribution at steady state in fasted Crl:CD(SD) rat at 1 mg/kg, iv. It counts as ADME, organism-based. The following applies: in vivo, read-out: Vdss. Also on record: dose 1 mg/kg, route intravenous. The gist of the method: as §1
Data set [23] in a line: Terminal half life in fasted Crl:CD(SD) rat at 1 mg/kg, iv. It counts as ADME, organism-based. The settings on record: in vivo, read-out: t1/2lambda (converted). Further details: dose 1 mg/kg, route intravenous. The gist of the method: as §1
Data set [24] is described as follows: Tmax in fasted dog at 1 mg/kg, po. The data set is classed as ADME, organism-based, Canis lupus familiaris. Also on record: dose 1 mg/kg, route oral. The following applies: in vivo. The gist of the method: as §2
The target in data set [25] is T4, Free fatty acid receptor 1 (Homo sapiens, UniProt O14842). Briefly: Displacement of 3-[4-({2',6'-dimethyl-6-[(4-[3H])phenylmethoxy]biphenyl-3-yl}methoxy)phenyl]propanoic acid from human GPR40 expressed in CHO membranes after 90 mins by liquid scintillation counting in presence of 0.2 % BSA. It counts as cell membranes.
Data set [26] has as its target T4, Free fatty acid receptor 1. Briefly: Agonist activity at human GPR40 expressed in CHO cells assessed as calcium influx by FLIPR assay in presence of 0.1 % BSA. The data set is classed as functional, cell-based.

Calls of active or inactive are those of the source. The calls are words filed in the database; no cut-off is given here.

T4 sequence (O14842 whole entry): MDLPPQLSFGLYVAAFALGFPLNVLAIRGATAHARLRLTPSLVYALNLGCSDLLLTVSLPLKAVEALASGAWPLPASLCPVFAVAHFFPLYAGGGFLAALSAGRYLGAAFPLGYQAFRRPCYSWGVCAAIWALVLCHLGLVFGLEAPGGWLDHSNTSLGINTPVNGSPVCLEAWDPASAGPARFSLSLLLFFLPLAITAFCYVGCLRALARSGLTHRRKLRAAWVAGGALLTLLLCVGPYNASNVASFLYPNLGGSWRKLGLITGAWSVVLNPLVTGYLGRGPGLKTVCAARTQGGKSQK
Chain of Free fatty acid receptor 1 (Rattus norvegicus, UniProt Q8K3T4) (Q8K3T4 whole entry): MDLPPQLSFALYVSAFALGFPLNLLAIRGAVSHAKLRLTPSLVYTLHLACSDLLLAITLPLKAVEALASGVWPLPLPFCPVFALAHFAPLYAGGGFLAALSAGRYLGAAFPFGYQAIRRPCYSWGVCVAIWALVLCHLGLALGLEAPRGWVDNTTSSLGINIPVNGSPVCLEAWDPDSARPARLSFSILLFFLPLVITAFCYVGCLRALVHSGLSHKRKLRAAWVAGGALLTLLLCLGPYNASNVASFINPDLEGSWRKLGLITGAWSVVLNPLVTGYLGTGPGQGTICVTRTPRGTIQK

What is called bioavailability is the share of a dose that reaches the circulation, judged against a reference dose that is usually intravenous. Lower therefore signals poor availability. By clearance is commonly meant the volume of plasma or blood freed of the substance per unit of time. The low end stands for a low capacity for elimination, the high end for a high capacity for elimination. Usually EC50 stands for the concentration at which the effect is half-maximal. For orientation: Tmax means the time from dosing to the highest level. As usually defined, the Ki is the equilibrium dissociation constant of an inhibitor or competing ligand from its target. Usually Cmax stands for the highest concentration seen after dosing. By AUC(0-t) is commonly meant the area under the concentration-time curve up to a stated or last time point. Low readings indicate low exposure, high ones high exposure. For `Cc1cc(OCCCS(C)(=O)=O)cc(C)c1-c1cccc(COc2ccc3c(c2)OC[C@H]3CC(=O)O)c1.O`, the bioavailability in data set [1] was found to be 76%; in [20], 92.4%. Further, the half-life in data set [2] is 4.1 h; in data set [3], 7.5 h; in [15], 5.9 h; in data set [23], 4.7 h. Moreover, the outcome in data set [4] and in data set [9] was Active. Further, the values for the clearance in data set [5] and in data set [17] were 0.569 mL/min/kg and 0.496 mL/min/kg, respectively. The 50% effective concentration (EC50) in data set [6], in data set [11] and in data set [13] was greater than 10000 nM throughout. Moreover, the time to peak (Tmax) in data set [7] worked out at 1 h; in data set [24], 2 h. In addition, in data set [8], the Ki is 140 nM. Besides, the minimal effective dose in [10] and in data set [18] was 1 mg/kg throughout. For the same molecule, the Cmax in data set [12] came to 5770 ng/mL; in [19], 3290 ng/mL. Besides, the exposure AUC(0-t) at 24 h in data set [14] turned out to be 65000 ng·h/mL; in data set [21] it was 29400 ng·h/mL. Besides, the Vd is 0.225 L/kg in [16] and 0.208 L/kg in data set [22].
Consider `Cc1cccc(C)c1-c1cccc(COc2ccc3c(c2)CCC3CC(=O)O)c1` (centres undefined), for which the Ki turned out to be 520 nM in data set [8] and 210 nM in [25]. Further, the EC50 in data set [26] was determined as 28 nM.
On to `Cc1cccc(C)c1-c1cccc(COc2ccc3c(c2)OCC3CC(=O)O)c1` (centres undefined), for which the Ki is 1100 nM in [8] and 170 nM in data set [25]. Also, in data set [26], the EC50 stood at 22 nM.
Regarding `Cc1cc(OCCCS(C)(=O)=O)cc(C)c1-c1cccc(COc2ccc3c(c2)OC[C@@H]3CC(=O)O)c1`, the Ki in data set [8] stood at 1600 nM.
`Cc1cccc(C)c1-c1cccc(COc2ccc3c(c2)CCCC3CC(=O)O)c1` (centres undefined): the inhibition constant Ki in [8] is 3700 nM; in data set [25], 59 nM. For the same molecule, in [26], the EC50 is 23 nM.
As to `Cc1cccc(C)c1-c1cccc(COc2ccc3c(c2)OCCC(C(=O)O)C3)c1` (centres undefined), the results for the Ki in data set [8] and in data set [25] were greater than 10000 nM and 270 nM, respectively. In data set [26], the half-maximal effective concentration (EC50) amounted to 49 nM.
Taken in the same sequence, the figures for `Cc1cccc(C)c1-c1cccc(COc2ccc3c(c2)CCCCC3CC(=O)O)c1` (centres undefined) were greater than 10000 nM, 2400 nM and 540 nM.
Regarding `Cc1cccc(C)c1-c1cccc(COc2ccc3c(CC(=O)O)coc3c2)c1`, the inhibition constant Ki in data set [8] and in data set [25] was greater than 10000 nM each time. In addition, in [26], the EC50 worked out at 1700 nM.
`Cc1cccc(C)c1-c1cccc(COc2ccc(CCC(=O)O)c(F)c2)c1`: the Ki in [8] worked out at 54 nM.
